ChEMBL document CHEMBL4020830, “Design, Synthesis, and Evaluation of a Novel Series of Indole Sulfonamide Peroxisome Proliferator Activated Receptor (PPAR) α/γ/δ Triple Activators: Discovery of Lanifibranor, a New Antifibrotic Clinical Candidate” (J Med Chem, 2018)
Values after ≈ are worked out from the molar mass of the structure shown.

How the values were obtained:
[1] = target: T1, Peroxisome proliferator-activated receptor alpha (Homo sapiens, UniProt Q07869); test: Transactivation of human GAL4-fused PPARalpha LBD expressed in African green monkey COS7 cells co-expressing 5Gal4 pGL3 TK Luc after overnight incubation by luciferase reporter gene assay; format: cell-based
T1 sequence (Q07869 whole entry): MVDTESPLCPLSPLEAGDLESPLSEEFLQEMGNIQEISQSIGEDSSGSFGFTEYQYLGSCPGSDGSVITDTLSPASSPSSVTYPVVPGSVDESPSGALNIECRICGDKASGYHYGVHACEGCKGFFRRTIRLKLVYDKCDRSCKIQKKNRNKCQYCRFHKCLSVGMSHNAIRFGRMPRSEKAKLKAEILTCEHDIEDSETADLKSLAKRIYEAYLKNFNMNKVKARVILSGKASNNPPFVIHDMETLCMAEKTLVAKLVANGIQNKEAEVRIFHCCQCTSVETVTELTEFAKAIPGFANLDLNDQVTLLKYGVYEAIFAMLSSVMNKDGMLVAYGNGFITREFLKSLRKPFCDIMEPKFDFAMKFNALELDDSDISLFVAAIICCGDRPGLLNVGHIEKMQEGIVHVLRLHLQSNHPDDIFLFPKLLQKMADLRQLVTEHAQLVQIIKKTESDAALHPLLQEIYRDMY
How it was run: (§1)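 Cell-based Gal-4 transactivation assay in COS-7 cells transfected with PPARα, PPARδ or PPARγ ligand-binding domain. EC50 and Emax were derived, with Emax as maximum activation in percent of control. EC50s are means of at least two independent experiments performed in triplicate.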

[2] = target: T2, Peroxisome proliferator-activated receptor gamma (Homo sapiens) (UniProt P37231); test: Transactivation of human GAL4-fused PPARgamma LBD expressed in African green monkey COS7 cells co-expressing 5Gal4 pGL3 TK Luc after overnight incubation by luciferase reporter gene assay relative to rosiglitazone; format: cell-based; how it was run: as §1
T2 sequence (whole entry): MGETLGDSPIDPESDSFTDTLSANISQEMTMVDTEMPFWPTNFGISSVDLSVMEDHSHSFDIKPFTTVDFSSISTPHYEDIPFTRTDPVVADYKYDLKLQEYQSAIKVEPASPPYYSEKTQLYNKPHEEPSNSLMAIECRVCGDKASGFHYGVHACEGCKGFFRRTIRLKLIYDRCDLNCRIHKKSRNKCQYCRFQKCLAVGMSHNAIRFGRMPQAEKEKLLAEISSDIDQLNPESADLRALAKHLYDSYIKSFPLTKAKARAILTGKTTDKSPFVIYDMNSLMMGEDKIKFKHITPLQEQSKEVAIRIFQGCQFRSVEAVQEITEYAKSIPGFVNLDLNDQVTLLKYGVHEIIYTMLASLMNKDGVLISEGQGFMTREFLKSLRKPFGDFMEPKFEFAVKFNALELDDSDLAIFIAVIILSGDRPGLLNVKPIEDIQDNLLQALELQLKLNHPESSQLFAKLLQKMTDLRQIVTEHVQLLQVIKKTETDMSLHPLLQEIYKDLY

[3] = target: T3, Peroxisome proliferator-activated receptor gamma (Homo sapiens, UniProt P37231); test: Transactivation of human GAL4-fused PPARgamma LBD expressed in African green monkey COS7 cells co-expressing 5Gal4 pGL3 TK Luc after overnight incubation by luciferase reporter gene assay; format: cell-based; how it was run: as §1
T3 sequence (P37231 whole entry): T2 sequence (whole entry)

[4] = target: T4, Peroxisome proliferator-activated receptor alpha (Homo sapiens) (UniProt Q07869); test: Transactivation of human GAL4-fused PPARalpha LBD expressed in African green monkey COS7 cells co-expressing 5Gal4 pGL3 TK Luc after overnight incubation by luciferase reporter gene assay relative to fenofibric acid; format: cell-based; how it was run: as §1
T4 sequence (whole entry): T1 sequence (Q07869 whole entry)

[5] = target: T5, Peroxisome proliferator-activated receptor delta (Homo sapiens, UniProt Q03181); test: Transactivation of human GAL4-fused PPARdelta LBD expressed in African green monkey COS7 cells co-expressing 5Gal4 pGL3 TK Luc after overnight incubation by luciferase reporter gene assay; format: cell-based; how it was run: as §1
T5 sequence (Q03181 whole entry): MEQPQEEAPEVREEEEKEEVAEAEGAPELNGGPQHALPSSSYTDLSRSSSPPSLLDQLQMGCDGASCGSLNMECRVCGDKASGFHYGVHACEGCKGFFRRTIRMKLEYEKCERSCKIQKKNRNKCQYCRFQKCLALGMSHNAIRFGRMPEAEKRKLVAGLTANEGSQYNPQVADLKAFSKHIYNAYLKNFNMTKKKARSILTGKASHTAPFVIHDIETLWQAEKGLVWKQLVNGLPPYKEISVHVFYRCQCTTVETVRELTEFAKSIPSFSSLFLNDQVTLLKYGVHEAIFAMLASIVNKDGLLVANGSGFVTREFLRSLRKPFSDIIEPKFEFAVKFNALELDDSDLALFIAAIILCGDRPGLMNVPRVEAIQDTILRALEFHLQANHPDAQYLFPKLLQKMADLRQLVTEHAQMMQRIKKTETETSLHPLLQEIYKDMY

[6] = target: T6, Peroxisome proliferator-activated receptor delta (Homo sapiens) (UniProt Q03181); test: Transactivation of human GAL4-fused PPARdelta LBD expressed in African green monkey COS7 cells co-expressing 5Gal4 pGL3 TK Luc after overnight incubation by luciferase reporter gene assay relative to GW501516; format: cell-based; how it was run: as §1
T6 sequence (whole entry): T5 sequence (Q03181 whole entry)

[7] = Apparent permeability from apical to basolateral side in human Caco2 cells at 10 uM after 2 hrs by LC-MS/MS analysis; format: ADME, cell-based, Caco-2; settings: Caco-2
[8] = Aqueous solubility in fasted state simulated intestinal fluid; format: physicochemical
[9] = Apparent permeability from basolateral to apical side in human Caco2 cells at 10 uM after 2 hrs by LC-MS/MS analysis; format: ADME, cell-based, Caco-2; settings: caco-2, 2 h, 10 µM
[10] = Efflux ratio of apparent permeability in human Caco2 cells at 10 uM after 2 hrs by LC-MS/MS analysis; format: ADME, cell-based, Caco-2; settings: Caco-2

EC50 [1] | Emax [2] | EC50 [3] | Emax [4] | EC50 [5] | Emax [6] | Structure (SMILES) | Papp A→B at 2 h, 10 µM [7] | solubility [8] | Papp [9] | efflux ratio at 2 h, 10 µM [10]
1960 nM | 32% | 573 nM | 40% | 2100 nM | 28% | O=C(O)CCCc1cc2cc(C(F)(F)F)ccc2n1S(=O)(=O)c1ccc(OC(F)(F)F)cc1 | – | – | – | –
2760 nM | 39% | 201 nM | 50% | 1140 nM | 23% | O=C(O)CCCc1cc2cc(C(F)(F)F)ccc2n1S(=O)(=O)c1cccc(OC(F)(F)F)c1 | – | – | – | –
– | 36% | 11 nM | < 20% | 441 nM | 27% | Cc1nc2ccc(S(=O)(=O)n3c(CCCC(=O)O)cc4cc(Cl)ccc43)cc2s1 | – | – | – | –
1160 nM | 46% | 65 nM | 37% | 1610 nM | 28% | COc1cccc(S(=O)(=O)n2c(CCCC(=O)O)cc3cc(C(F)(F)F)ccc32)c1 | – | – | – | –
> 5000 nM | 42% | > 5000 nM | 43% | > 5000 nM | 20% | O=C(O)CCCc1cc2cc(Cl)ccc2n1S(=O)(=O)c1ccc2nc[nH]c2c1 | – | – | – | –
1250 nM | 46% | 75 nM | 59% | 1350 nM | 42% | Cc1cccc(S(=O)(=O)n2c(CCCC(=O)O)cc3cc(Cl)ccc32)c1 | – | – | – | –
2820 nM | 36% | 629 nM | 45% | 1650 nM | 38% | O=C(O)CCCc1cc2cc(C(F)(F)F)ccc2n1S(=O)(=O)c1ccc(Cl)cc1 | – | – | – | –
1620 nM | 70% | 147 nM | 82% | 1120 nM | 79% | O=C(O)CCCc1cc2cc(C(F)(F)F)ccc2n1S(=O)(=O)c1ccc2ncsc2c1 | – | – | – | –
> 5000 nM | 35% | 1250 nM | 35% | – | < 20% | COc1ccccc1S(=O)(=O)n1c(CCCC(=O)O)cc2cc(C(F)(F)F)ccc21 | – | – | – | –
1300 nM | 38% | 284 nM | 46% | > 5000 nM | 45% | Cc1ccc2c(c1)cc(CCCC(=O)O)n2S(=O)(=O)c1ccccc1 | – | – | – | –
160 nM | 32% | 910 nM | 90% | – | < 20% | CC(C)(CCc1cc2cc(Cl)ccc2n1S(=O)(=O)c1ccccc1)C(=O)O | – | – | – | –
– | – | – | – | – | – | CC(=O)CC(c1ccccc1)c1c(O)c2ccccc2oc1=O (stereo unspecified) [WARFARIN] | 39.8 ×10⁻⁶ cm/s | 56 µM (≈ 17.3 µg/mL) | 0.7 ×10⁻⁶ cm/s | 0.02
> 5000 nM | 45% | > 5000 nM | 104% | – | < 20% | O=C(O)CCCc1cc2cc(C(F)(F)F)ccc2n1S(=O)(=O)c1ccccc1Cl | – | – | – | –
– | < 20% | – | < 20% | – | < 20% | O=C(O)CCCCc1cc2cc(Cl)ccc2n1S(=O)(=O)c1ccccc1 | – | – | – | –
419 nM | 25% | 72 nM | 26% | – | < 20% | COc1ccc(S(=O)(=O)n2c(CCCC(=O)O)cc3cc(Cl)ccc32)cc1 | – | – | – | –
2420 nM | 49% | 256 nM | 70% | 2030 nM | 21% | O=C(O)CCCc1cc2cc(C(F)(F)F)ccc2n1S(=O)(=O)c1cccc(Cl)c1 | – | – | – | –
305 nM | 48% | 72 nM | 40% | 1230 nM | 43% | COc1cccc(S(=O)(=O)n2c(CCCC(=O)O)cc3cc(Cl)ccc32)c1 | – | – | – | –
1260 nM | 74% | 41 nM | 57% | 919 nM | 82% | Nc1nc2ccc(S(=O)(=O)n3c(CCCC(=O)O)cc4cc(Cl)ccc43)cc2s1 | – | – | – | –
– | < 20% | – | < 20% | – | < 20% | O=C(O)COCc1cc2cc(Cl)ccc2n1S(=O)(=O)c1ccccc1 | – | – | – | –
– | 34% | 35 nM | < 20% | – | < 20% | O=C(O)CCCc1cc2cc(Cl)ccc2n1S(=O)(=O)c1ccc2ccccc2c1 | – | – | – | –
1200 nM | 50% | 417 nM | 48% | > 5000 nM | 49% | O=C(O)CCCc1cc2cc(C(F)(F)F)ccc2n1S(=O)(=O)c1ccccc1 | – | – | – | –
> 5000 nM | 67% | 153 nM | 81% | > 5000 nM | 35% | O=C(O)CCCc1cc2cc(Cl)ccc2n1S(=O)(=O)c1ccc2nsnc2c1 | – | – | – | –
> 5000 nM | 52% | 378 nM | 44% | 1390 nM | 66% | Nc1nc2ccc(S(=O)(=O)n3c(CCCC(=O)O)cc4cc(Cl)ccc43)cc2o1 | – | – | – | –
– | < 20% | – | < 20% | – | < 20% | COc1ccc2c(c1)cc(CCCC(=O)O)n2S(=O)(=O)c1ccccc1 | – | – | – | –
764 nM | 38% | 82 nM | 55% | 1260 nM | 24% | COc1ccc(S(=O)(=O)n2c(CCCC(=O)O)cc3cc(C(F)(F)F)ccc32)cc1 | – | – | – | –
790 nM | 45% | 71 nM | 77% | 977 nM | 43% | O=C(O)CCCc1cc2cc(Cl)ccc2n1S(=O)(=O)c1ccc2c(c1)OCO2 | – | – | – | –
2360 nM | 39% | 175 nM | 22% | 1100 nM | 20% | Cc1nc2cc(S(=O)(=O)n3c(CCCC(=O)O)cc4cc(Cl)ccc43)ccc2s1 | – | – | – | –
901 nM | 36% | 265 nM | 67% | – | < 20% | O=C(O)CCCc1cc2cc(Cl)ccc2n1S(=O)(=O)c1cccc2ccccc12 | – | – | – | –
> 5000 nM | 30% | 277 nM | 36% | 1080 nM | 29% | Cc1ccc(S(=O)(=O)n2c(CCCC(=O)O)cc3cc(Cl)ccc32)cc1 | – | – | – | –
410 nM | 48% | 16 nM | 113% | 697 nM | 54% | CN1CCOc2ccc(S(=O)(=O)n3c(CCCC(=O)O)cc4cc(Cl)ccc43)cc21 | – | – | – | –
